Laboratory results published in ChEMBL document CHEMBL3102739, “Synthesis and antiproliferative activity of conformationally restricted 1,2,3-triazole analogues of combretastatins in the sea urchin embryo model and against human cancer cell lines” (Bioorg Med Chem, 2014).
Activity calls are given as the source filed them.

Key:
[1] = Cytotoxicity against human Jurkat/A4 cells assessed as cell death at 1 uM after 48 hrs by trypan blue exclusion assay relative to control; type: functional
Summary of the method: (§1)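 Compound added to exponentially growing Jurkat or Jurkat/A4 cells in RPMI-1640 with 10% FCS at 37 °C. Viable cells counted directly by trypan blue exclusion after 48 h. EC50 taken by linear interpolation of survival data. Mean±SD from three independent experiments.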

Jurkat [2] = assay: Cytotoxicity against human Jurkat cells assessed as cell viability after 48 hrs by trypan blue exclusion assay; type: functional, cell-based; summary of the method: as §1
Paracentrotus lividus [3] = assay: Antimitotic activity against sea urchin embryo free-swimming blastula model assessed as embryo spinning compound treated at 8 to 10 hrs post-fertilization measured after 0.25 to 20 hrs; type: functional, Blastula stage
Paracentrotus lividus [4] = assay: Antimitotic activity against sea urchin embryo model assessed as cleavage arrest of fertilized egg compound treated at 8 to 20 mins post-fertilization and 45 to 55 mins prior to first mitotic cycle completion measured 2.5 to 5.5 hrs post-fertilization; type: functional
Summary of the method: (§2)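 Fertilized eggs are exposed 8–20 min after fertilization to 2-fold decreasing concentrations. Stocks are 10 mM in DMSO, then diluted 10-fold in 95% EtOH; final DMSO is at most 0.05% and EtOH at most 1%. Embryos are kept as a monolayer, up to 2000 embryos/mL, in filtered seawater at room temperature. The value is the threshold concentration giving cleavage alteration, embryo death before hatching or full mitotic arrest. Duplicates were run.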

Paracentrotus lividus [5] = assay: Antimitotic activity against sea urchin embryo model assessed as cleavage alteration of fertilized egg compound treated at 8 to 20 mins post-fertilization and 45 to 55 mins prior to first mitotic cycle completion measured 2.5 to 5.5 hrs post-fertilization; type: functional; summary of the method: as §2
[6] = Cytotoxicity against human MES-SA/Dx5 cells after 72 hrs by MTS assay; type: functional, cell-based; details: MES-SA/Dx5, 72 h
[7] = Cytotoxicity against human MES-SA cells after 72 hrs by MTS assay; type: functional, cell-based
[8] = Cytotoxicity against multidrug-resistant human HL60/TX1000 cells after 72 hrs by MTS assay; type: functional, cell-based; details: HL60/TX1000, 72 h
HL-60 = assay: Cytotoxicity against human HL60 cells after 72 hrs by MTS assay; type: functional, cell-based; details: HL-60, 72 h
[9] = Induction of apoptosis in human Jurkat/A4 cells assessed as PARP-1 cleavage at 300 nM after 48 hrs by FITC-conjugated flow cytometric analysis (reference value: 0.9%); type: functional
Jurkat [10] = assay: Induction of apoptosis in human Jurkat cells assessed as PARP-1 cleavage at 30 nM after 48 hrs by FITC-conjugated flow cytometric analysis (reference value: 3.5%); type: functional
[11] = Induction of apoptosis in human Jurkat/A4 cells assessed as active caspase 3 expression at 300 nM after 48 hrs by FITC-conjugated flow cytometric analysis (reference value: 1.1%); type: functional
[12] = Induction of apoptosis in human Jurkat/A4 cells assessed as active caspase 3 expression at 300 nM after 24 hrs by FITC-conjugated flow cytometric analysis (reference value: 1.1%); type: functional
Jurkat [13] = assay: Induction of apoptosis in human Jurkat cells assessed as active caspase 3 expression at 30 nM after 48 hrs by FITC-conjugated flow cytometric analysis (reference value: 3.3%); type: functional
Jurkat [14] = assay: Induction of apoptosis in human Jurkat cells assessed as active caspase 3 expression at 30 nM after 24 hrs by FITC-conjugated flow cytometric analysis (reference value: 3.3%); type: functional
Jurkat [15] = assay: Induction of apoptosis in human Jurkat cells assessed as active caspase 3 expression at 30 nM by FITC-conjugated flow cytometric analysis; type: functional, cell-based; details: TDE = time-dependent effect
Jurkat/A4 [16] = assay: Induction of apoptosis in human Jurkat/A4 cells assessed as Bcl-2 expression at 300 nM after 24 to 48 hrs Western blotting analysis; type: functional, cell-based
Summary of the method: (§3)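 Cells in RPMI-1640 with 10% FCS at 37 °C, 5% CO2, were treated for 24 or 48 h, then washed in cold PBS. They were lysed 30 min at 4 °C in 20 mM Tris-HCl pH 7.4, 1% Triton X-100, 150 mM NaCl and protease inhibitors. Equal protein was run on 12% SDS-PAGE and blotted to PVDF, with 5% milk block. Primary MoAb 2 h RT, HRP anti-mouse 60 min, ECL; β-actin loading control.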

Jurkat [17] = assay: Induction of apoptosis in human Jurkat cells assessed as Bcl-2 expression at 30 nM after 24 to 48 hrs Western blotting analysis; type: functional, cell-based; summary of the method: as §3
Jurkat/A4 [18] = assay: Induction of apoptosis in human Jurkat/A4 cells assessed as reduction of XIAP expression at 300 nM after 24 hrs Western blotting analysis; type: functional, cell-based; summary of the method: as §3
Jurkat [19] = assay: Induction of apoptosis in human Jurkat cells assessed as reduction of XIAP expression at 30 nM after 24 hrs Western blotting analysis; type: functional, cell-based; summary of the method: as §3
Jurkat/A4 [20] = assay: Induction of apoptosis in human Jurkat/A4 cells assessed as caspase 2 activation at 300 nM after 24 to 48 hrs by Western blotting analysis; type: functional, cell-based; summary of the method: as §3
Jurkat/A4 [21] = assay: Induction of apoptosis in human Jurkat/A4 cells assessed as caspase 9 activation at 300 nM after 24 to 48 hrs by Western blotting analysis; type: functional, cell-based; summary of the method: as §3
Jurkat [22] = assay: Induction of apoptosis in human Jurkat cells assessed as caspase 2 activation at 30 nM after 24 to 48 hrs by Western blotting analysis; type: functional, cell-based; summary of the method: as §3
Jurkat [23] = assay: Induction of apoptosis in human Jurkat cells assessed as caspase 9 activation at 30 nM after 48 hrs by Western blotting analysis; type: functional, cell-based; summary of the method: as §3
[24] = Cell cycle arrest in human Jurkat/A4 cells assessed as accumulation at sub-G1 phase at 300 nM after 48 hrs by propidium iodide staining-based flow cytometric analysis (reference value: 17.1%); type: functional
Jurkat [25] = assay: Cell cycle arrest in human Jurkat cells assessed as accumulation at sub-G1 phase at 30 nM after 48 hrs by propidium iodide staining-based flow cytometric analysis (reference value: 12.2%); type: functional
Jurkat/A4 [26] = assay: Induction of apoptosis in human Jurkat/A4 cells assessed as condensed and fragmented nuclei at 300 nM after 48 hrs by May-Grunwald-Giemsa staining-based microscopic analysis; type: functional, cell-based
Summary of the method: (§4)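 Jurkat or Jurkat/A4 suspension cultures in RPMI-1640 with 10% FCS at 37 °C, 5% CO2 were treated for 48 h alongside untreated controls. Cells were cytospun, stained May–Grünwald–Giemsa and examined by light microscopy with a 100× objective for nuclear and mitotic abnormalities.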

Jurkat/A4 [27] = assay: Induction of apoptosis in human Jurkat/A4 cells assessed as small cell fragments with unequally segregated chromosomes enclosed by cell membrane at 300 nM after 48 hrs by May-Grunwald-Giemsa staining-based microscopic analysis; type: functional; summary of the method: as §4
Jurkat/A4 [28] = assay: Induction of apoptosis in human Jurkat/A4 cells assessed as micronuclei formation at 300 nM after 48 hrs by May-Grunwald-Giemsa staining-based microscopic analysis; type: functional, cell-based; summary of the method: as §4
Jurkat [29] = assay: Induction of apoptosis in human Jurkat cells assessed as condensed and fragmented nuclei at 15 nM after 48 hrs by May-Grunwald-Giemsa staining-based microscopic analysis; type: functional, cell-based; summary of the method: as §4
Jurkat [30] = assay: Induction of apoptosis in human Jurkat cells assessed as small cell fragments with unequally segregated chromosomes enclosed by cell membrane at 15 nM after 48 hrs by May-Grunwald-Giemsa staining-based microscopic analysis; type: functional; summary of the method: as §4
Jurkat [31] = assay: Induction of apoptosis in human Jurkat cells assessed as micronuclei formation at 15 nM after 48 hrs by May-Grunwald-Giemsa staining-based microscopic analysis; type: functional, cell-based; summary of the method: as §4
[32] = Cell cycle arrest in human Jurkat/A4 cells assessed as decrease in accumulation at G0/G1 phase at 300 nM after 24 hrs by propidium iodide staining-based flow cytometric analysis; type: functional
[33] = Cell cycle arrest in human Jurkat/A4 cells assessed as increase in accumulation at G2/M phase at 300 nM after 24 hrs by propidium iodide staining-based flow cytometric analysis; type: functional
Jurkat [34] = assay: Cell cycle arrest in human Jurkat cells assessed as decrease in accumulation at G0/G1 phase at 30 nM after 24 hrs by propidium iodide staining-based flow cytometric analysis; type: functional
Jurkat [35] = assay: Cell cycle arrest in human Jurkat cells assessed as increase in accumulation at G2/M phase at 30 nM after 24 hrs by propidium iodide staining-based flow cytometric analysis; type: functional
Jurkat/A4 [36] = assay: Cytotoxicity against human Jurkat/A4 cells assessed as cell death treated for 2 hrs followed by cultivation in drug-free medium for 7 days; type: functional, cell-based
Summary of the method: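 Jurkat/A4 cells in RPMI-1640 with 10% fetal calf serum are exposed for two hours, then cultured seven days in drug-free medium and scored for delayed cell death.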

Q: For `COc1ccc(-c2cnnn2-c2cc(OC)c(OC)c(OC)c2)cc1`, which Activity [1] is on record?
A: <20%

Q: And the EC50 (Jurkat [2])?
A: 30 nM

Q: What about the EC (Paracentrotus lividus [3]) of the same compound?
A: 1 µM

Q: And the EC (Paracentrotus lividus [4])?
A: 0.2 µM

Q: And the EC (Paracentrotus lividus [5])?
A: 0.02 µM

Q: What about the IC50 [6] of the same compound?
A: 20 nM

Q: What about the IC50 [7] of the same compound?
A: 20 nM

Q: What about the IC50 [8] of the same compound?
A: 20 nM

Q: And the IC50 (HL-60)?
A: 20 nM

Q: And the Activity [9]?
A: 2.5%

Q: What about the Activity (Jurkat [10]) of the same compound?
A: 61.4%

Q: And the Activity [11]?
A: 1.6%

Q: What about the Activity [12] of the same compound?
A: 1.8%

Q: What about the Activity (Jurkat [13]) of the same compound?
A: 32.1%

Q: And the Activity (Jurkat [14])?
A: 19.6%

Q: And the Activity (Jurkat [15])?
A: tde

Q: What about the Activity (Jurkat/A4 [16]) of the same compound?
A: inactive

Q: What about the Activity (Jurkat [17]) of the same compound?
A: inactive

Q: What about the Activity (Jurkat/A4 [18]) of the same compound?
A: inactive

Q: What about the Activity (Jurkat [19]) of the same compound?
A: Active

Q: And the Activity (Jurkat/A4 [20])?
A: inactive

Q: What about the Activity (Jurkat/A4 [21]) of the same compound?
A: inactive

Q: And the Activity (Jurkat [22])?
A: Active

Q: And the Activity (Jurkat [23])?
A: Active

Q: What about the Activity [24] of the same compound?
A: 26.2%

Q: And the Activity (Jurkat [25])?
A: 43.4%

Q: And the Activity (Jurkat/A4 [26])?
A: Active

Q: And the Activity (Jurkat/A4 [27])?
A: Active

Q: And the Activity (Jurkat/A4 [28])?
A: Active

Q: What about the Activity (Jurkat [29]) of the same compound?
A: Active

Q: What about the Activity (Jurkat [30]) of the same compound?
A: Active

Q: And the Activity (Jurkat [31])?
A: Active

Q: What about the Activity [32] of the same compound?
A: Active

Q: What about the Activity [33] of the same compound?
A: Active

Q: What about the Activity (Jurkat [34]) of the same compound?
A: Active

Q: And the Activity (Jurkat [35])?
A: Active

Q: And the Activity (Jurkat/A4 [36])?
A: Active
